Results: ChEMBL document CHEMBL5325487, “Suramin analogues protect cartilage against osteoarthritic breakdown by increasing levels of tissue inhibitor of metalloproteinases 3 (TIMP-3) in the tissue” (Bioorg Med Chem, 2023)
Each block holds one compound with its values, some of them ahead of it. Calls of active or inactive are those of the source. The calls are words filed in the database; no cut-off is given here.

Legend:
[1] = system: SW1353; assay: Effect on ADAMTS5 mRNA level in human HTB-94 cells at 50 to 200 ug/ml incubated for 36 hrs by RT-qPCR analysis; format: functional, cell-based; conditions: dose 50-200 µg/ml
Method in brief: (§1)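 HTB94 cells (5×10^5/well) plated overnight, washed three times, then treated with analogue (50–200 μg/mL) in serum-free DMEM for 36 h. RNA was isolated and transcripts quantified by RT-qPCR (ΔΔCt), normalised to RN18S1 and to untreated cells. n = 3, mean ± SD.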

[2] = system: SW1353; assay: Effect on MMP13 mRNA level in human HTB-94 cells at 50 to 200 ug/ml incubated for 36 hrs by RT-qPCR analysis; format: functional, cell-based; conditions: dose 50-200 µg/ml; method in brief: as §1
[3] = system: SW1353; assay: Effect on ADAMTS4 mRNA level in human HTB-94 cells at 50 to 200 ug/ml incubated for 36 hrs by RT-qPCR analysis; format: functional, cell-based; conditions: dose 50-200 µg/ml; method in brief: as §1
[4] = Induction of TIMP3 protein level in human HTB-94 cells incubated for 36 hrs by slot blotting analysis relative to 100 ug/ml suramin; format: functional, cell-based; conditions: SW1353, 36 h
Method in brief: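 Dose-response over 0–250 μg/mL for 36 h in serum-free DMEM using HTB94 cells (5×10^5/well). TIMP-3 in TCA-concentrated medium was measured by slot blot with anti-TIMP-3/IRDye 800CW detection, normalised to 100 μg/mL suramin on each blot. EC50 was fitted with a one-site specific binding model. n = 3, mean ± SD.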

[5] = Cytotoxicity against porcine Chondrocyte assessed cell number at 100 ug/ml incubated for 3 days in presence of IL-1beta by MTS assay; format: toxicity, cell-based, Sus scrofa; conditions: pig, 72 h, dose 100 µg/ml, time 3 day
Method in brief: (§2)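 Primary porcine chondrocytes, released by pronase E then type II collagenase digestion of cartilage and plated at 10^4/well, were washed in serum-free DMEM. They were exposed to 100 μg/mL analogue, with or without IL-1β (10 ng/mL), for 3 days. Cell number was read by MTS against a twice freeze/thawed control. n = 3 biological replicates, mean ± SD.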

[6] = system: SW1353; assay: Effect on LRP1 mRNA level in human HTB-94 cells at 50 to 200 ug/ml incubated for 36 hrs by RT-qPCR analysis; format: functional, cell-based; conditions: dose 50-200 µg/ml; method in brief: as §1
[7] = system: SW1353; assay: Induction of TIMP3 protein level in human HTB-94 cells at 100 ug/ml incubated for 36 hrs by Western blotting analysis; format: functional, cell-based; conditions: dose 100.0 µg/ml
Method in brief: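 HTB94 cells (5×10^5/well) washed in serum-free DMEM and treated 36 h with 100 μg/mL in serum-free DMEM. Conditioned medium was TCA-precipitated and run on non-reducing 15% SDS-PAGE, then transferred to PVDF. TIMP-3 was detected with rabbit anti-TIMP-3 and an IRDye 800CW secondary by infrared imaging. Values are expressed as % of 100 μg/mL suramin-treated samples on the same blot. n = 3, mean ± SD.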

[8] = Cytotoxicity against porcine Chondrocyte assessed cell number at 100 ug/ml incubated for 3 days by MTS assay; format: toxicity, cell-based, Sus scrofa; conditions: pig, 72 h, dose 100 µg/ml, time 3 day; method in brief: as §2
[9] = biological target: T1, Metalloproteinase inhibitor 3 (Homo sapiens, UniProt P35625); assay: Binding affinity to FLAG-tagged human TIMP3 expressed in HEK293 cells assessed as dissociation constant; format: cell-based
T1 sequence (P35625 whole entry): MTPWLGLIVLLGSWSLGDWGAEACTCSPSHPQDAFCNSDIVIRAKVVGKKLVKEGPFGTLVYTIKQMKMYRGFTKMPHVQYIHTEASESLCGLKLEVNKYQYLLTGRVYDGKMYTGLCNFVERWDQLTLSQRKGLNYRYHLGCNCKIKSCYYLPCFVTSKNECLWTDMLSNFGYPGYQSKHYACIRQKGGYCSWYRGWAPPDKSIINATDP

[10] = Induction of TIMP3 protein level in human HTB-94 cells at 100 ug/ml incubated for 36 hrs by slot blotting analysis relative to suramin; format: functional, SW1353; conditions: dose 100 µg/ml
Method in brief: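 Serum-free 36 h treatment (100 μg/mL) of HTB94 cells (5×10^5/well). TCA-concentrated conditioned medium was slot-blotted onto nitrocellulose and probed with rabbit anti-TIMP-3 and an IRDye 800CW secondary, then imaged by infrared fluorescence. Pixel volume is expressed relative to 100 μg/mL suramin samples on the same blot (100%). n = 3, mean ± SD.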

[11] = species: Sus scrofa; assay: Inhibition of cartilage degradation in porcine cartilage explants assessed as inhibition of IL-1beta-induced aggrecan release at 100 ug/ml measured after 3 days by DMMB assay; format: functional, tissue-based; conditions: Cartilage tissue, dose 100.0 µg/ml, time 3.0 day
Method in brief: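 Porcine metacarpophalangeal cartilage explants (3–9-month-old pigs), rested 48 h after dissection, were washed and treated 72 h with IL-1β (10 ng/mL) plus 100 μg/mL analogue. Medium was DMEM with 0.1% FCS, amphotericin B and 10 mM HEPES. Aggrecan released into the medium was measured by DMMB assay. n = 3 biological × 2 technical replicates, mean ± SD.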

[12] = system: SW1353; assay: Cytotoxicity against human HTB-94 cells assessed as cell viability at 100 ug/ml measured after 36 h by MTS assay
[13] = system: SW1353; assay: Effect on TIMP3 mRNA level in human HTB-94 cells at 50 to 200 ug/ml incubated for 36 hrs by RT-qPCR analysis; format: functional, cell-based; conditions: dose 50-200 µg/ml; method in brief: as §1

Compound: O=C(Nc1ccc(C(=O)Nc2cc(S(=O)(=O)O)cc3cc(S(=O)(=O)O)cc(S(=O)(=O)O)c23)cc1)c1ccc([N+](=O)[O-])cc1
Activity [7]: inactive

Compound: O=C(Nc1cc(C(=O)Nc2ccc(S(=O)(=O)O)cc2S(=O)(=O)O)cc(C(=O)Nc2ccc(S(=O)(=O)O)cc2S(=O)(=O)O)c1)Nc1cc(C(=O)Nc2ccc(S(=O)(=O)O)cc2S(=O)(=O)O)cc(C(=O)Nc2ccc(S(=O)(=O)O)cc2S(=O)(=O)O)c1
Kd [9]: 4.66 nM

Compound: O=C(Nc1cccc(C(=O)Nc2ccc(C(=O)Nc3cc(S(=O)(=O)O)cc4cc(S(=O)(=O)O)cc(S(=O)(=O)O)c34)cc2)c1)Nc1cccc(C(=O)Nc2ccc(C(=O)Nc3cc(S(=O)(=O)O)cc4cc(S(=O)(=O)O)cc(S(=O)(=O)O)c34)cc2)c1
Activity [10]: -50% | inhibition [11]: Active | Activity [12]: Non-Toxic

Compound: Nc1ccc(C(=O)Nc2cc(S(=O)(=O)O)cc3cc(S(=O)(=O)O)cc(S(=O)(=O)O)c23)cc1
Activity [7]: inactive

Compound: O=C(Nc1ccc(C(=O)Nc2ccc(C(=O)Nc3ccc(S(=O)(=O)O)c4cc(S(=O)(=O)O)cc(S(=O)(=O)O)c34)cc2)cc1)Nc1ccc(C(=O)Nc2ccc(C(=O)Nc3ccc(S(=O)(=O)O)c4cc(S(=O)(=O)O)cc(S(=O)(=O)O)c34)cc2)cc1
EC50 [4]: 17000 nM

Compound: O=C(Nc1ccc(C(=O)Nc2ccc(C(=O)Nc3cc(S(=O)(=O)O)cc4cc(S(=O)(=O)O)cc(S(=O)(=O)O)c34)cc2)cc1)Nc1ccc(C(=O)Nc2ccc(C(=O)Nc3cc(S(=O)(=O)O)cc4cc(S(=O)(=O)O)cc(S(=O)(=O)O)c34)cc2)cc1
Activity [1]: inactive | Activity [10]: 30% | Activity [2]: inactive | Activity [3]: inactive | EC50 [4]: 19000 nM | Activity [5]: Non-Toxic | Activity [6]: inactive | Activity [7]: Active | Activity [8]: Non-Toxic | Activity [13]: inactive

Compound: Nc1ccc(C(=O)Nc2ccc(C(=O)Nc3cc(S(=O)(=O)O)cc4cc(S(=O)(=O)O)cc(S(=O)(=O)O)c34)cc2)cc1
Activity [7]: inactive

Compound: O=C(Nc1cc(S(=O)(=O)O)cc2cc(S(=O)(=O)O)cc(S(=O)(=O)O)c12)c1ccc([N+](=O)[O-])cc1
Activity [7]: inactive

Compound: O=C(Nc1cccc(C(=O)Nc2ccc(S(=O)(=O)O)c3cc(S(=O)(=O)O)cc(S(=O)(=O)O)c23)c1)Nc1cccc(C(=O)Nc2ccc(S(=O)(=O)O)c3cc(S(=O)(=O)O)cc(S(=O)(=O)O)c23)c1
Kd [9]: 26.5 nM

Compound: O=C(Nc1cc(C(=O)Nc2ccc(S(=O)(=O)O)cc2)cc(C(=O)Nc2ccc(S(=O)(=O)O)cc2)c1)Nc1cc(C(=O)Nc2ccc(S(=O)(=O)O)cc2)cc(C(=O)Nc2ccc(S(=O)(=O)O)cc2)c1
Kd [9]: 6.88 nM

Further lines, with some results ahead:

EC50 [4]: 15000 nM
Compound: Cc1ccc(C(=O)Nc2ccc(S(=O)(=O)O)c3cc(S(=O)(=O)O)cc(S(=O)(=O)O)c23)cc1NC(=O)c1cccc(NC(=O)Nc2cccc(C(=O)Nc3cc(C(=O)Nc4ccc(S(=O)(=O)O)c5cc(S(=O)(=O)O)cc(S(=O)(=O)O)c45)ccc3C)c2)c1 [SURAMIN]
Activity [1]: inactive | Activity [2]: inactive | Activity [3]: inactive | Activity [5]: Non-Toxic | Activity [6]: inactive | Activity [7]: Active | Activity [8]: Non-Toxic

Kd [9]: > 100 nM
Compound: Cc1ccc(C(=O)Nc2ccc(P(=O)(O)O)cc2P(=O)(O)O)cc1NC(=O)c1cccc(NC(=O)Nc2cccc(C(=O)Nc3cc(C(=O)Nc4ccc(P(=O)(O)O)cc4P(=O)(O)O)ccc3C)c2)c1

Kd [9]: > 100 nM
Compound: O=C(Nc1cccc(C(=O)Nc2cc(S(=O)(=O)O)cc3ccc(S(=O)(=O)O)cc23)c1)Nc1cccc(C(=O)Nc2cc(S(=O)(=O)O)cc3ccc(S(=O)(=O)O)cc23)c1

Kd [9]: 1.55 nM
Compound: O=C(Nc1cccc(C(=O)Nc2cc(C(=O)Nc3ccc(S(=O)(=O)O)c4cc(S(=O)(=O)O)cc(S(=O)(=O)O)c34)ccc2F)c1)Nc1cccc(C(=O)Nc2cc(C(=O)Nc3ccc(S(=O)(=O)O)c4cc(S(=O)(=O)O)cc(S(=O)(=O)O)c34)ccc2F)c1

EC50 [4]: 17000 nM
Compound: O=C(Nc1ccc(C(=O)Nc2cccc(C(=O)Nc3cc(S(=O)(=O)O)cc4cc(S(=O)(=O)O)cc(S(=O)(=O)O)c34)c2)cc1)Nc1ccc(C(=O)Nc2cccc(C(=O)Nc3cc(S(=O)(=O)O)cc4cc(S(=O)(=O)O)cc(S(=O)(=O)O)c34)c2)cc1
Activity [10]: -50% | inhibition [11]: Active | Activity [12]: Non-Toxic
